We go through one compound from ChEMBL document CHEMBL4732136, “Synthesis, Tumor Specificity, and Photosensitizing Efficacy of Erlotinib-Conjugated Chlorins and Bacteriochlorins: Identification of a Highly Effective Candidate for Photodynamic Therapy of Cancer” (J Med Chem, 2021).

Structures are written as SMILES.

Series [1] is described as follows: Drug uptake in tumor of SCID mouse xenografted with human UMUC3 cells at 0.125 micromol/kg, iv pretreated with compound followed by light irradiation at a dose of 135 J/cm2 and 75 mW/cm2 measured after 2 to 24 hrs by IVIS analysis. Format: ADME, organism-based, Neoplasm. Conditions: in vivo, time 2-24 hrs, dose 0.125 µmol/kg; call rule not given here. In outline: (§1)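 Female SCID mice with UMUC3 flank/shoulder tumors, 3 per group. PS in 1% Tween80/5% dextrose given iv at 0.47, 0.25 or 0.125 μmol/kg. Whole-body fluorescence imaging by IVIS at several times after injection; average radiant efficiency measured in tumor, liver and skin.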

Series [2] can be described thus: Drug uptake in tumor of SCID mouse xenografted with human UMUC3 cells assessed as drug accumulation at 0.47 micromol/kg, iv pretreated with compound followed by light irradiation at a dose of 135 J/cm2 and 75 mW/cm2 measured after 6 hrs by IVIS analysis. Conditions: in vivo, dose 0.47 µmol/kg. Type of series: ADME, organism-based, Neoplasm. Summed up: as §1
A short description of series [3]: Drug uptake in human HNT1 cells at 3.2 uM incubated for 30 mins in serum free medium followed by […] in compound-free medium by inverted fluorescence microscopic analysis. Type of series: ADME, cell-based. Conditions: hnt1, 0.5 h. In outline: (§2)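 Confluent HNT1 cultures (passage 116) given 3.2 μM PS for 30 min in serum-free medium, then 5 h in serum-containing medium with PS, then 15 h chase in serum medium without PS. Fluorescence recorded at 100X with varied camera exposures and quantified digitally; pixel signal normalized to time and cell number.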

Series [4] is described as follows: Drug uptake in human HNT1 cells at 3.2 uM incubated for 30 mins in DMEM media with 10% FBS followed by […] in compound-free medium by inverted fluorescence microscopic analysis. Type of series: ADME, cell-based. Conditions: hnt1, 0.5 h, in the assay text read “in serum-free medium” for “in DMEM media with 10% FBS”. In outline: as §2
Series [5] is described as follows: Drug uptake in human HN-143 cells assessed as increase in drug retention retention at 3 uM in medium with 10% FBS incubated for 5 hrs followed by 40 hrs chase period by inverted fluorescence microscopic analysis. Type of series: ADME, cell-based. Conditions: hn-143, 5 h. Summed up:
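Five-day co-cultures of HN-143 tumor epithelial cells and HN-166 tumor fibroblasts, both primary head & neck tumor cultures grown on collagen-1 under selective media. PS in 10% FBS medium for 5 h, then 40 h chase without PS. Phase-contrast and fluorescence images taken at 100X with 500 ms exposure; signal normalized to recording time and cell number.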

The test system of the next series is HN-85-1-3. In words: Photodynamic therapy in human HN-85-1-3 cells assessed as induction of STAT3 cross-linking treated with compound followed by diode laser irradiation at 3 J/cm2 by immunoblot analysis. Format: functional, cell-based. In outline:
(§3)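 Primary HN-85-1-3 tumor epithelial cells loaded with graded PS doses; uptake quantified by fluorescence before light. Dishes irradiated at 37°C with 665 nm diode laser, 6 mW/cm², 3 J/cm² total. Cells lysed in RIPA immediately after light; STAT3 crosslinking and EGFR analysed by SDS-PAGE immunoblot.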

Another series deals with UMUC3. In words: Photosensitizing activity in human UMUC3 cells assessed as reduction in cell viability pretreated with compound for 24 hrs followed by light irradiation at 1 J/cm2 and measured after 48 hrs by MTT assay. Type of series: functional, cell-based. Particulars: UMUC3, light or radiation study. In outline:
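Cells plated 0.01x10⁶ to 0.05x10⁶ cells/ml and allowed to adhere 24 h before photosensitizer was added, top dose 1600 nM with 2-fold serial dilutions. Plates received no light (0 J/cm²) or 1 J/cm² at 565 mW, 15 cm spot. After 48 h, MTT added for 3 h, formazan solubilized in DMSO and read at 570 nm; IC₅₀ fitted from dose-response.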

A short description of series [6]: Drug uptake in tumor of iv dosed SCID mouse xenografted with human UMUC3 cells by fluorescence imaging analysis. Type of series: ADME, organism-based, Neoplasm. Particulars: in vivo.
Series [7] in a line: Drug uptake in liver of SCID mouse xenografted with human UMUC3 cells at 0.25 micromol/kg, iv pretreated with compound followed by light irradiation at a dose of 135 J/cm2 and 75 mW/cm2 measured after 2 to 8 hrs by IVIS analysis. Type of series: ADME, organism-based. Particulars: in vivo, time 2-8 hrs, dose 0.25 µmol/kg. In outline: as §1
Series [8] in a line: Drug uptake in skin of SCID mouse xenografted with human UMUC3 cells at 0.25 micromol/kg, iv pretreated with compound followed by light irradiation at a dose of 135 J/cm2 and 75 mW/cm2 measured after 2 to 8 hrs by IVIS analysis. Particulars: in vivo, time 2-8 hrs, dose 0.25 µmol/kg. Format: ADME, organism-based, Skin of body. Summed up: as §1
Series [9] in a line: Drug uptake in liver of SCID mouse xenografted with human UMUC3 cells at 0.125 micromol/kg, iv pretreated with compound followed by light irradiation at a dose of 135 J/cm2 and 75 mW/cm2 measured after 2 to 24 hrs by IVIS analysis. Type of series: ADME, organism-based. Conditions: in vivo, time 2-24 hrs, dose 0.125 µmol/kg. In outline: as §1
The nature of series [10]: Drug uptake in skin of SCID mouse xenografted with human UMUC3 cells at 0.125 micromol/kg, iv pretreated with compound followed by light irradiation at a dose of 135 J/cm2 and 75 mW/cm2 measured after 2 to 24 hrs by IVIS analysis. Format: ADME, organism-based, Skin of body. Particulars: in vivo, time 2-24 hrs, dose 0.125 µmol/kg. In outline:
as §1

A short description of series [11]: Drug uptake in human HN-85-1-3 cells assessed as photoreactivation by measuring fluorescence when irradiated with diode laser at 3J/cm2 by inverted fluorescence microscopic analysis (reference value: 0 FU). Format: cell-based. In outline: as §3
Series [12] can be described thus: Photosensitizing activity in human HN-85-1-3 cells assessed as induction of STAT3 cross-linking pretreated with compound followed by diode laser irradiation at 3 J/cm2 by immunoblot analysis (reference value: 0 %). Format: functional. In outline: as §3
Series [13] is described as follows: Drug uptake in tumor of SCID mouse xenografted with human FaDu cells at 0.47 to 0.125 micromol/kg, iv pretreated with compound followed by light irradiation at a dose of 135 J/cm2 and 75 mW/cm2 and measured at 24 hrs by IVIS analysis. Type of series: ADME, organism-based, Neoplasm. Particulars: in vivo, dose 0.47-0.125 µmol/kg. In outline: (§4)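 Female SCID mice bearing FaDu tumors 4–5 mm in diameter, 3 per group. PS in 1% Tween80/5% dextrose given iv at 0.47, 0.25 or 0.125 μmol/kg. IVIS whole-body fluorescence imaged at several time points; average radiant efficiency measured in tumor, liver and skin.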

Series [14] is described as follows: Drug uptake in skin of SCID mouse xenografted with FaDu cells at 0.47 to 0.125 micromol/kg, iv pretreated with compound followed by light irradiation at a dose of 135 J/cm2 and 75 mW/cm2 and measured at 24 hrs by IVIS analysis. Format: ADME, organism-based, Skin of body. Particulars: in vivo, dose 0.47-0.125 µmol/kg. Summed up:
as §4

Series [15] in a line: Drug uptake in liver of SCID mouse xenografted with FaDu cells at 0.47 to 0.125 micromol/kg, iv pretreated with compound followed by light irradiation at a dose of 135 J/cm2 and 75 mW/cm2 and measured at 24 hrs by IVIS analysis. Type of series: ADME, organism-based. Conditions: in vivo, dose 0.47-0.125 µmol/kg. In outline: as §4
A short description of series [16]: Drug uptake in skin of iv dosed SCID mouse xenografted with UMUC3 cells by fluorescence imaging analysis. Conditions: in vivo.

As for `CCC1=C(C)c2cc3[nH]c(cc4nc(c5c6[nH]c(cc1n2)c(C)c6C(=O)C5)[C@@H](CCC(=O)OC)[C@@H]4C)c(C)c3C(C)OCc1cccc(C#Cc2cccc(Nc3ncnc4cc(OCCOC)c(OCCOC)cc34)c2)c1` (stereo partly drawn), the Drug uptake entry in series [1], in series [2], in [3], in series [4], in [5] and in [6] was “Active” in each case. The Drug uptake entry in series [7], in series [8], in series [9], in [10], in [13] and in [14] was “Active” throughout. Further, the Drug uptake entry in series [15] and in series [16] was “Active” each time. For the same compound, the Activity entry was “Dose-dependent effect” with HN-85-1-3, 9 FU in series [11] and 0.5% in series [12]. Also, the IC50 in the series with UMUC3 is 59.4 nM.
